A selection: hits, their analogues and other compounds. The true share with any hit is near 2.7%.
PAFAH1B3 FP inh = inhibitors of human PAFAH1B3; inhibition, % at 3.39 µM; AID 492972; recombinant PAFAH1B3, FP-rhodamine probe, fluorescence polarization; actives 0.28% (n = 340,000);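 active means inhibition above the screen-wide average of all tested compounds plus 3 SD, cut at about 25% in these data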;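 further: 0% = enzyme with DMSO only and 100% = wells lacking PAFAH1B3 protein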
Target sequence (Q15102 whole entry, looked up): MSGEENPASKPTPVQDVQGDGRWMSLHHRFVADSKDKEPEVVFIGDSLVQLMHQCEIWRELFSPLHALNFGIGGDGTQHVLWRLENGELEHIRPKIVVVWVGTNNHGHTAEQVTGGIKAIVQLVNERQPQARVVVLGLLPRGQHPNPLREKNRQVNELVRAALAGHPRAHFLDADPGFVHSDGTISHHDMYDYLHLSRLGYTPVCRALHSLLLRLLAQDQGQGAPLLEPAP
PAFAH2 FP inh = inhibitors of human PAFAH2. actives 0.99% (n = 340,000). inhibition, % at 3.39 µM. recombinant PAFAH2, FP-rhodamine activity probe, fluorescence polarization;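 active means inhibition above the mean over all tested compounds plus 3 SD, cut at about 30% in these data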;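 further: inhibitors block probe labeling of enzyme so polarization drops; 0% = enzyme with DMSO and 100% = wells lacking PAFAH2 protein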
pPAFAH FP inh = inhibitors of human plasma PAF acetylhydrolase (pPAFAH); Q13093; actives 1.5% (n = 330,000); inhibition, % at 3.39 µM; recombinant pPAFAH, FP-rhodamine probe fluorescence polarization; AID 463082;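 active means inhibition above the mean inhibition across the screen plus 3 SD, cut at about 25% in these data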;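 further: inhibitors block binding of the rhodamine activity-based probe so polarization drops; 0% = enzyme with DMSO and 100% = wells lacking pPAFAH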
PAFAH1B2 inh = PAFAH1B2 (human) inhibition. P68402. recombinant PAFAH1B2, FP-rhodamine activity probe, fluorescence polarization. actives 1.2% (n = 340,000). AID 492953. inhibition, % at 3.39 µM;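 active means inhibition above the mean of all tested compounds plus 3 SD, cut at about 24% in these data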;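 further: 0% = enzyme with DMSO and 100% = wells lacking PAFAH1B2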
Target sequence (P68402 whole entry, looked up): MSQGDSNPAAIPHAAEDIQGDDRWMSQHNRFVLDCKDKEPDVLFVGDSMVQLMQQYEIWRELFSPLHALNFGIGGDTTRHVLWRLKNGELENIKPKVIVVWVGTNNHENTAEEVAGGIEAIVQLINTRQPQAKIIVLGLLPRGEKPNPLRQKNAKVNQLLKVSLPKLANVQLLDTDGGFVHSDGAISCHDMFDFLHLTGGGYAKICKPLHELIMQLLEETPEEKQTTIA
ARFGAP1 inhibitor = rat ARFGAP1 inhibition. inhibition, % at 16.5 µM. AID 651572. Arfgap1-stimulated ARF1 GTP hydrolysis, GDP FP detection. actives 0.26% (n = 360,000);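 active means inhibition above a per-plate limit, mean inhibition of low control wells plus 3 SD, cut at about 25% in these data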;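 further: 0% = DMSO wells with enzyme and 100% = wells lacking Arfgap1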
Target sequence (Q62848 1-136 limits assumed): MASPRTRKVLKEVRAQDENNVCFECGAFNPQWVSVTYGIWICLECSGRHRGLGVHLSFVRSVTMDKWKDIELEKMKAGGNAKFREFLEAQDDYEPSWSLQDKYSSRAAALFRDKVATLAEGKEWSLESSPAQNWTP
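system = rat Arfgap1 catalytic domain, aa 1-136 | technique = FP, GDP Alexa 633 tracer displaced from anti-GDP antibody, 620/688 nm | compound = one concentration, 16.5 µM, DMSO 1.26% | medium = HEPES-based buffer, pH 7.5 | timing = compound-enzyme preincubation 20 min, reaction 120 min, detection 60 min, 25 °C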
ASAP1 inh = blocks human ASAP1-stimulated Arf1 GTP hydrolysis; GDP FP detection; Q9ULH1; inhibition, % at 16.5 µM; actives 0.19% (n = 360,000); in the data active means inhibition above about 25%;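 further: 0% = vehicle with enzyme and substrate and 100% = no enzyme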
An asterisk follows results filed as active.

For C[C@H](O)[C@@H]1C(=O)N2CCc3c([nH]c4cccc(-c5ccccc5)c34)[C@@H]2C[C@@H]1N(C)C(=O)c1ccco1 the results were ARFGAP1 inhibitor 6 and ASAP1 inh 14.
Screening Cc1ccc(-n2c(C)cc(/C=C3\SC(=O)NC3=O)c2C)cc1 returned PAFAH1B3 FP inh 12, PAFAH2 FP inh 4, pPAFAH FP inh 14, PAFAH1B2 inh 5, ARFGAP1 inhibitor 2 and ASAP1 inh 10.
`CC1CC(NC(=O)CCn2c(=O)oc3ccccc32)CC(C)(C)C1` (stereo not given) gave PAFAH1B3 FP inh 7, PAFAH2 FP inh 44*, pPAFAH FP inh 3, PAFAH1B2 inh 38*, ARFGAP1 inhibitor -8 and ASAP1 inh 0.
Screening O=C1C=CC(=O)N1 returned PAFAH1B3 FP inh 6, PAFAH2 FP inh 1, pPAFAH FP inh 0, PAFAH1B2 inh -1, ARFGAP1 inhibitor -24 and ASAP1 inh 5.
For Cc1ccc(S(=O)(=O)Nc2nc(C)c(C(=O)NNS(=O)(=O)c3cc(C)ccc3C)s2)cc1 the results were PAFAH1B3 FP inh 9, PAFAH2 FP inh 13, pPAFAH FP inh 14, PAFAH1B2 inh 28*, ARFGAP1 inhibitor 0 and ASAP1 inh -5.
CCCc1c(O)nc(SC2CC(=O)N(c3ccc(C)c(Cl)c3)C2=O)[nH]c1=O (stereo not given) was read as pPAFAH FP inh 7, ARFGAP1 inhibitor -3 and ASAP1 inh 0.
For COc1ccc(Br)cc1C1Nc2cccc3cccc(c23)N1 the results were PAFAH1B3 FP inh 4, PAFAH2 FP inh 12, pPAFAH FP inh 5, PAFAH1B2 inh -3, ARFGAP1 inhibitor -10 and ASAP1 inh -7.
For CCN(CC(=O)NCc1cccs1)S(=O)(=O)c1ccc([N+](=O)[O-])cc1 the results were PAFAH1B3 FP inh 5, PAFAH2 FP inh -3, pPAFAH FP inh 8, PAFAH1B2 inh 4, ARFGAP1 inhibitor -4 and ASAP1 inh 8.
For Fc1ccc(-c2n[nH]c(=S)n2Cc2ccccc2)cc1 the results were PAFAH1B3 FP inh 8, PAFAH2 FP inh -5, pPAFAH FP inh 2 and PAFAH1B2 inh 28*.
`O=C(NC1CCCC1)C(c1cccs1)N(C(=O)c1csnn1)c1ccccc1F` (stereo not given) gave PAFAH1B3 FP inh 8, PAFAH2 FP inh 1, pPAFAH FP inh 1, PAFAH1B2 inh 4, ARFGAP1 inhibitor -10 and ASAP1 inh -5.
`Cc1onc(-c2ccccc2Cl)c1C(=O)Oc1cc(N)n(S(=O)(=O)c2ccc(F)cc2)n1` gave PAFAH1B3 FP inh 11, PAFAH2 FP inh 4, pPAFAH FP inh 6, PAFAH1B2 inh 36*, ARFGAP1 inhibitor 3 and ASAP1 inh 7.
CC1(c2nnnn2C2CCCC2)CCC(=O)N1c1ccc2c(c1)OCCO2 (stereo not given) was read as ARFGAP1 inhibitor 6 and ASAP1 inh 4.
Screening O=C(/C=C(\O)c1ccc(Cl)cc1)C(=O)NNC(=O)C(O)(c1ccccc1)c1ccccc1 returned PAFAH1B3 FP inh 8, PAFAH2 FP inh 2, pPAFAH FP inh 27* and PAFAH1B2 inh 19.
Screening COc1ccc(-n2c(SCC(=O)Nc3ccccc3OC)nc(O)cc2=O)cc1 returned PAFAH1B3 FP inh -3, PAFAH2 FP inh 7, pPAFAH FP inh 7, PAFAH1B2 inh 2, ARFGAP1 inhibitor -1 and ASAP1 inh 9.
`COc1cc(S(=O)(=O)Nc2ccc(C)cc2)ccc1NC(=O)c1ccncc1` gave PAFAH1B3 FP inh 2, PAFAH2 FP inh 6, pPAFAH FP inh 34*, PAFAH1B2 inh 0, ARFGAP1 inhibitor -5 and ASAP1 inh 8.
O=C1[C@H](c2ccccc2)[C@@H](c2ccncc2)N1c1ccncc1 was read as ARFGAP1 inhibitor 5 and ASAP1 inh 13.
Nc1ccc(O)cc1C(=O)OCC(=O)C12CC3CC(CC(C3)C1)C2 was read as PAFAH1B3 FP inh -6, PAFAH2 FP inh 86*, pPAFAH FP inh 29*, PAFAH1B2 inh 16, ARFGAP1 inhibitor 12 and ASAP1 inh 8.
Screening Cc1c(C(=O)O)cccc1-n1c(C)cc(/C=C(/C#N)C(=O)NCc2ccccc2)c1C returned pPAFAH FP inh 29*, ARFGAP1 inhibitor -5 and ASAP1 inh 0.
COc1ccc(/C=N/NC(=O)C2CCN(c3ncc(C(F)(F)F)cc3Cl)CC2)cc1 was read as PAFAH1B3 FP inh 4, PAFAH2 FP inh -3, pPAFAH FP inh 2, PAFAH1B2 inh 4, ARFGAP1 inhibitor -15 and ASAP1 inh -6.
`Cc1ccc(S(=O)(=O)NCc2cn3c(C)csc3n2)cc1` gave PAFAH1B3 FP inh -2, PAFAH2 FP inh 1, pPAFAH FP inh -2, PAFAH1B2 inh 3, ARFGAP1 inhibitor 0 and ASAP1 inh -1.
For COc1ccc(CCc2nnc(CCC(=O)N(C)Cc3ccncc3C)o2)cc1 the results were PAFAH1B3 FP inh -1, PAFAH2 FP inh 2, pPAFAH FP inh 0, PAFAH1B2 inh 2, ARFGAP1 inhibitor 3 and ASAP1 inh 7.
Screening O=C(O)CCCN1C(=O)/C(=C\c2ccc(-c3nc4ccccc4s3)o2)SC1=S returned PAFAH1B3 FP inh 25, PAFAH2 FP inh 41*, pPAFAH FP inh 30*, PAFAH1B2 inh 13, ARFGAP1 inhibitor 15 and ASAP1 inh 0.
Cc1ccc(S(=O)(=O)N2[C@@H](c3ccc(C(C)(C)C)cc3)C(C(=O)O)=CC[C@H]2c2cccc(Cl)c2)cc1 was read as PAFAH1B3 FP inh -3, PAFAH2 FP inh 6, pPAFAH FP inh 18, PAFAH1B2 inh 78*, ARFGAP1 inhibitor -5 and ASAP1 inh -3.
O=C(N/C=C/c1ccco1)OCc1ccccc1 was read as PAFAH1B3 FP inh 10, PAFAH2 FP inh 5, pPAFAH FP inh 26*, PAFAH1B2 inh -2, ARFGAP1 inhibitor 12 and ASAP1 inh 6.
For Cc1ccc(NC(=O)C2(c3ccccc3)CCCC2)nc1 the results were PAFAH1B3 FP inh 1, PAFAH2 FP inh 3, pPAFAH FP inh 8, PAFAH1B2 inh 15, ARFGAP1 inhibitor 1 and ASAP1 inh -5.
Screening O=C(O)CCc1nc2cc3ccccc3cc2[nH]1 returned PAFAH1B3 FP inh 7, PAFAH2 FP inh 7, pPAFAH FP inh -1, PAFAH1B2 inh 4, ARFGAP1 inhibitor -8 and ASAP1 inh -4.
Screening c1ccc(SCc2cc(-c3ccccc3)no2)cc1 returned PAFAH1B3 FP inh 10, PAFAH2 FP inh 7, pPAFAH FP inh 6, PAFAH1B2 inh 26*, ARFGAP1 inhibitor 7 and ASAP1 inh -10.
Screening CC(=O)NC(c1ccccc1)c1nc(-c2cccs2)cs1 (stereo not given) returned ARFGAP1 inhibitor -18 and ASAP1 inh 4.
C[C@H](CO)N1C[C@H](C)[C@@H](CN(C)C(=O)Nc2cccc(Oc3ccccn3)c2)OCc2cn(nn2)CCCC1=O was read as ARFGAP1 inhibitor 5 and ASAP1 inh -12.
`COc1ccccc1CCn1cnc(-c2cccc(F)c2)c1C(C)C` gave ARFGAP1 inhibitor 2 and ASAP1 inh -6.
O=C1CC(=C2c3ccccc3-c3ccccc32)C(=O)N1CCN1CCN(c2cccc(Cl)c2)CC1 was read as PAFAH1B3 FP inh 1, PAFAH2 FP inh -6, pPAFAH FP inh 26*, PAFAH1B2 inh -2, ARFGAP1 inhibitor 1 and ASAP1 inh 3.

Source: PubChem BioAssay (The Scripps Research Institute Molecular Screening Center)
